# Assay results as given in ChEMBL document CHEMBL3804789, “5-Ene-4-thiazolidinones induce apoptosis in mammalian leukemia cells” (Eur J Med Chem, 2016).
# Activity calls are given as the source filed them. No cut-off for these calls is given here.
# Columns and labels:
# [1] = Antiproliferative activity against human SKOV3 cells after 72 hrs by MTT assay; assay type: functional, cell-based; settings: SK-OV-3, 72 h
# Procedure, shortened: (§1)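 MTT viability after 72 h continuous exposure. Cells seeded 24 h beforehand at 2,000/well (adherent) or 10,000/well (suspension), then given 0, 0.01, 0.1, 0.5, 1.0 or 10.0 μM compound diluted from 10 mM DMSO stock into RPMI or DMEM with 10% FBS, 37°C, 5% CO2. IC50 taken as concentration killing 50% of cells versus untreated culture.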
# [2] = (§2) Antiproliferative activity against human HL60 cells after 72 hrs by MTT assay; assay type: functional, cell-based; settings: HL-60, 72 h; procedure, shortened: as §1
# [3] = system: HL-60; assay: Cytotoxicity against human HL60 cells assessed as reduction in cell survival up to 1 uM treated for 30 mins with ROS scavenger ascorbic acid measured after 72 hrs by MTT assay; assay type: functional, cell-based
# [4] = system: HL-60; assay: Cytotoxicity against human HL60 cells assessed as reduction in cell survival up to 1 uM treated for 30 mins with ROS scavenger N-acetylcysteine measured after 72 hrs by MTT assay; assay type: functional, cell-based
# [5] = system: HL60/ADR; assay: Cytotoxicity against human HL60/ADR cells assessed as reduction in cell survival up to 1 uM treated for 30 mins with ROS scavenger N-acetylcysteine measured after 72 hrs by MTT assay; assay type: functional, cell-based
# [6] = biological target: Mitogen-activated protein kinase; ERK1/ERK2 (Homo sapiens) (UniProt P27361+P28482); assay: Activation of ERK1/2 in human HL60 cells at 0.1 to 1 uM after 48 hrs by Western blot analysis; assay type: cell-based; settings: HL-60
# Procedure, shortened: (§3)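 HL-60 cells exposed 48 h; proteins isolated, resolved by SDS/PAGE, transferred to PVDF and immunoblotted. Equal loading checked by re-probing the same membrane for beta-actin. Peroxidase-labelled secondary antibodies at 1:5,000.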
# [7] = system: HL-60; assay: Induction of apoptosis in human HL60 cells assessed as apoptotic cells at 0.1 to 1 uM after 48 hrs by Annexin V-FITC/propidium iodide staining based fluorescence microscopic analysis; assay type: functional, cell-based
# Procedure, shortened: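 HL-60 cells treated 48 h, pelleted at 2,000 rpm, washed twice in PBS and incubated 15 min in Annexin V binding buffer with 1/20 volume FITC-Annexin V and PI (20.0 μg/mL). Cells examined by fluorescence microscopy on duplicate slides, >500 cells counted per sample.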
# [8] = Cell cycle arrest in human HL60 cells assessed as accumulation at G0/G1 phase at 0.1 to 1 uM after 8 to 48 hrs by propidium iodide staining based flow cytometry; assay type: functional; settings: HL-60
# Procedure, shortened: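 HL-60 cells treated 8 and 48 h, washed in PBS, fixed in 70% ethanol and stored at -20°C. Then RNase (10 µg/ml) 30 min at 37°C, propidium iodide (5 µg/ml) 30 min, and cell-cycle distribution read by flow cytometry.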
# [9] = Antiproliferative activity against mouse KS483 cells after 72 hrs by MTT assay; assay type: cell-based; settings: KS483, 72 h; procedure, shortened: as §1
# [10] = biological target: T1, c-Jun N-terminal kinase, JNK (Homo sapiens) (UniProt P45983+P53779+P45984); assay: Inhibition of JNK in human HL60 cells assessed as increase in phosphorylated STAT3 expression at 0.1 to 1 uM after 48 hrs by Western blot analysis; assay type: cell-based; settings: HL-60; procedure, shortened: as §3
# [11] = system: HL-60; assay: Antiproliferative activity against human HL60 cells at 0.01 to 10 uM by MTT assay; assay type: functional, cell-based; settings: TDE = time-dependent effect
# Procedure, shortened: (§4)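 MTT viability: cells seeded 24 h at 2,000 (adherent) or 10,000 (suspension) per well, then exposed 72 h to 0.01-10.0 μM (0, 0.01, 0.1, 0.5, 1.0, 10.0 μM), diluted from 10 mM DMSO stock into medium with 10% FBS. IC50 is concentration killing 50% of cells relative to untreated control.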
# [12] = biological target: T1, c-Jun N-terminal kinase, JNK (Homo sapiens); assay: Inhibition of JNK phosphorylation in human HL60 cells at 0.1 to 1 uM after 48 hrs by Western blot analysis; assay type: cell-based; settings: HL-60; procedure, shortened: as §3
# [13] = biological target: T2, Retinoblastoma-associated protein (Homo sapiens) (UniProt P06400); assay: Inhibition of retinoblastoma protein phosphorylation in human HL60 cells at 0.1 to 1 uM after 48 hrs by Western blot analysis; assay type: cell-based; settings: HL-60; procedure, shortened: as §3
# T2 sequence (whole entry): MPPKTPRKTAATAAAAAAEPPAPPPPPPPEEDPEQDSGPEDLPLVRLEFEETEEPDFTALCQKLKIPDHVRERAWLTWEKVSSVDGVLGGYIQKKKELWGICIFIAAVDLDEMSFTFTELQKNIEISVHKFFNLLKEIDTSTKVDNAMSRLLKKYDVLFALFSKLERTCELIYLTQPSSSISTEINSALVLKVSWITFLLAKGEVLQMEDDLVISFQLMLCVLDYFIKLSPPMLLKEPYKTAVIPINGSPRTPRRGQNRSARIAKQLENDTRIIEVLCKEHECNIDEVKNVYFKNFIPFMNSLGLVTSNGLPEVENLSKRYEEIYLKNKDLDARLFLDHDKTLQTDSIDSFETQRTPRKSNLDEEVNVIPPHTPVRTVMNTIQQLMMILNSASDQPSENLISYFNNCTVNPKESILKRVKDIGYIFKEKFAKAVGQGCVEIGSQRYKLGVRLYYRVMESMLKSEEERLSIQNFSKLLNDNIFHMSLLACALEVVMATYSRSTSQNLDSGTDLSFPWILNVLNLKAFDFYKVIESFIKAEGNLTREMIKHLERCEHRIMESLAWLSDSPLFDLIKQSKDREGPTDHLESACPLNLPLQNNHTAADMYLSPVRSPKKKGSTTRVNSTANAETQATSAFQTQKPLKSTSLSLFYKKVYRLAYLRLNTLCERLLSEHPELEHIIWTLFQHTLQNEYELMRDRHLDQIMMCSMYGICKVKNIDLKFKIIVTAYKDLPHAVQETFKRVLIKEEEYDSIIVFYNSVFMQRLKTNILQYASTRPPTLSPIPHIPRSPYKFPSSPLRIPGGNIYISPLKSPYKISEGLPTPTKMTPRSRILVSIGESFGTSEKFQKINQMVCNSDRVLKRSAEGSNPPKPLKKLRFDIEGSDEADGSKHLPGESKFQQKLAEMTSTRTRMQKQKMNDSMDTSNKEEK
# [14] = system: HL-60; assay: Induction of apoptosis in human HL60 cells assessed as increase in p21 expression at 0.1 to 1 uM after 48 hrs by Western blot analysis; assay type: functional, cell-based; procedure, shortened: as §3
# [15] = system: HL-60; assay: Induction of apoptosis in human HL60 cells assessed as decrease in Bcl-XL expression at 0.1 to 1 uM after 48 hrs by Western blot analysis; assay type: functional, cell-based; procedure, shortened: as §3
# [16] = system: HL60/ADR; assay: (§5) Antiproliferative activity against human HL60/ADR cells after 72 hrs by MTT assay; assay type: functional, cell-based; procedure, shortened: as §1
# [17] = as §5; assay type: functional, cell-based; procedure, shortened: as §1
# [18] = system: HL-60; assay: Induction of apoptosis in human HL60 cells assessed as increase in Bax expression at 0.1 to 1 uM after 48 hrs by Western blot analysis; assay type: functional, cell-based; procedure, shortened: as §3
# [19] = biological target: T3, Endonuclease G, mitochondrial (Homo sapiens) (UniProt Q14249); assay: Activation of endonuclease G in human HL60 cells at 0.1 to 1 uM after 48 hrs by Western blot analysis; assay type: cell-based; settings: HL-60; procedure, shortened: as §3
# T3 sequence (whole entry): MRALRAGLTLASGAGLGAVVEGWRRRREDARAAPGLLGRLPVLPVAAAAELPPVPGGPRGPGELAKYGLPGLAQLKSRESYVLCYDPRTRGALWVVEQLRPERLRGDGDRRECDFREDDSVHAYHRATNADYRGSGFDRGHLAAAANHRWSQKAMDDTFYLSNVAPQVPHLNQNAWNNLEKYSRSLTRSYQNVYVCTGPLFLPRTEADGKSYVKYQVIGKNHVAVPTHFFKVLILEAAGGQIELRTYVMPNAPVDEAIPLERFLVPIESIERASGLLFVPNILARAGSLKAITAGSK
# [20] = system: HL-60; assay: Induction of apoptosis in human HL60 cells assessed as increase in CDK1 expression at 0.1 to 1 uM after 48 hrs by Western blot analysis; assay type: functional, cell-based; procedure, shortened: as §3
# [21] = Antiproliferative activity against human HL60 cells measured at 6 hrs by MTT assay; assay type: functional, cell-based; settings: HL-60, 6 h
# Procedure, shortened: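 Exposure-time series in HL-60 cells: compound present for 3, 6, 24, 48 or 72 h, viability then read by MTT. IC50 is concentration killing 50% of cells relative to untreated culture.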
# [22] = system: HL-60; assay: Induction of apoptosis in human HL60 cells assessed as decrease in cyclinD3 expression at 0.1 to 1 uM after 48 hrs by Western blot analysis; assay type: functional, cell-based; procedure, shortened: as §3
# [23] = system: Jurkat; assay: Antiproliferative activity against human Jurkat cells after 72 hrs by MTT assay; assay type: functional, cell-based; procedure, shortened: as §1
# [24] = system: HL60/ADR; assay: Cytotoxicity against human HL60/ADR cells assessed as reduction in cell survival up to 1 uM treated for 30 mins with ROS scavenger ascorbic acid measured after 72 hrs by MTT assay; assay type: functional, cell-based
# [25] = system: HL60/ADR; assay: Antiproliferative activity against human HL60/ADR cells at 0.01 to 10 uM by MTT assay; assay type: functional, cell-based; settings: TDE = time-dependent effect; procedure, shortened: as §4
# [26] = system: MCF7; assay: Antiproliferative activity against human MCF7 cells after 72 hrs by MTT assay; assay type: functional, cell-based; settings: MCF7, 72 h; procedure, shortened: as §1
# [27] = system: L929; assay: Antiproliferative activity against mouse L929 cells after 72 hrs by MTT assay; assay type: functional, cell-based; settings: L929, 72 h; procedure, shortened: as §1
# [28] = system: L1210; assay: Antiproliferative activity against mouse L1210 cells after 72 hrs by MTT assay; assay type: functional, cell-based; settings: L1210, 72 h; procedure, shortened: as §1
# [29] = Antiproliferative activity against HEK293T cells after 72 hrs by MTT assay; assay type: cell-based; settings: Homo sapiens, HEK-293T; procedure, shortened: as §1
# [30] = biological target: MAP kinase p38 (Homo sapiens) (UniProt O15264+Q15759+Q16539+P53778); assay: Induction of MAPK p38 phosphorylation in human HL60 cells at 0.1 to 1 uM after 48 hrs by Western blot analysis; assay type: cell-based; settings: HL-60; procedure, shortened: as §3
# [31] = system: HL-60; assay: as §2; assay type: functional, cell-based; procedure, shortened: as §1
# Chain of Mitogen-activated protein kinase; ERK1/ERK2 (Homo sapiens) (P27361 whole entry, looked up): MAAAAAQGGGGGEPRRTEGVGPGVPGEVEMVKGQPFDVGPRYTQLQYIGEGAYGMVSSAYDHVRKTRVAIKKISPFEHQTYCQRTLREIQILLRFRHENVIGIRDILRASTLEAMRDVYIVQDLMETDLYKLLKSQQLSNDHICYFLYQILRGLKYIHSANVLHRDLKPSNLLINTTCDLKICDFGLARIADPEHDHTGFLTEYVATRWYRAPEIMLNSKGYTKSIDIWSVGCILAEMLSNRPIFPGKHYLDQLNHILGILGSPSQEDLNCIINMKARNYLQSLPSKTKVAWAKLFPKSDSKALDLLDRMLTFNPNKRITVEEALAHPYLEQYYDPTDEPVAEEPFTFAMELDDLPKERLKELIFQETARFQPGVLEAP
# Chain of Mitogen-activated protein kinase; ERK1/ERK2 (Homo sapiens) (P28482 whole entry, looked up): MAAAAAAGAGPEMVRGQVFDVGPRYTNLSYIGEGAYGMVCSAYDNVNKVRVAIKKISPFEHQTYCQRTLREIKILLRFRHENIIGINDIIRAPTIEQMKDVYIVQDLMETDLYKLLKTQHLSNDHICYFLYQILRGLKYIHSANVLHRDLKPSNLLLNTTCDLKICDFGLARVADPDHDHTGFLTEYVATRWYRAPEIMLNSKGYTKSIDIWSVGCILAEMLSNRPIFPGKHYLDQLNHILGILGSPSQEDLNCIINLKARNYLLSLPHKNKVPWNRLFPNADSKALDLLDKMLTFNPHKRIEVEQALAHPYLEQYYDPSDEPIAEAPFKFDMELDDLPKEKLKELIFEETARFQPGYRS
structure (smiles),measurement,setting,value
CC(=O)Oc1cccc(N2C(=O)/C(=C/N3N=C(c4ccccc4)CC3c3ccc(N(C)C)cc3)SC2=S)c1 (centres undefined),IC50,[1],> 10000 nM
same,IC50,[2],100 nM
COc1ccc(C2CC(c3ccc4ccccc4c3)=NN2/C=C2\SC(=S)N(c3ccc(OC(C)=O)cc3)C2=O)cc1 (centres undefined),IC50,[1],1100 nM
same,IC50,[2],> 10000 nM
O=C1NC(=S)/C(=C/N2N=C(c3ccccc3)CC2c2ccccc2O)S1 (centres undefined),IC50,[1],7870 nM
same,IC50,[2],990 nM
CC(=O)Oc1cccc(N2C(=O)/C(=C/N3N=C(c4ccccc4)CC3c3ccccc3O)SC2=S)c1 (centres undefined),Activity,[3],inactive
same,Activity,[4],inactive
same,Activity,[5],inactive
same,Activity,[6],Active
same,Activity,[7],Active
same,Activity,[8],Active
same,IC50,[1],> 10000 nM
same,IC50,[9],> 10000 nM
same,inhibition,[10],Active
same,Activity,[11],tde
same,inhibition,[12],Active
same,inhibition,[13],Active
same,Activity,[14],Active
same,Activity,[15],Active
same,Activity,[16],Dose-dependent effect
same,IC50,[17],1000 nM
same,Activity,[18],Active
same,Activity,[19],Active
same,Activity,[20],Active
same,IC50,[21],500 nM
same,Activity,[22],Active
same,IC50,[23],1100 nM
same,Activity,[24],inactive
same,Activity,[25],tde
same,IC50,[26],8300 nM
same,IC50,[27],> 10000 nM
same,IC50,[28],700 nM
same,IC50,[29],> 10000 nM
same,Activity,[30],Active
same,IC50,[2],118 nM
same,Activity,[31],Dose-dependent effect
CC(=O)Oc1ccc(N2C(=O)/C(=C/N3N=C(c4ccc5ccccc5c4)CC3c3ccc(Cl)cc3)SC2=S)cc1 (centres undefined),IC50,[1],> 10000 nM
same,IC50,[2],1800 nM
CCOC(=O)CCN1C(=O)/C(=C/N2N=C(c3ccccc3)CC2c2ccccc2O)SC1=S (centres undefined),IC50,[1],> 10000 nM
same,IC50,[2],> 10000 nM
CCN1C(=O)/C(=C/N2N=C(c3ccccc3)CC2c2ccccc2O)SC1=S (centres undefined),IC50,[1],> 10000 nM
same,IC50,[2],> 10000 nM
O=C1/C(=C/N2N=C(c3ccc4ccccc4c3)CC2c2ccccc2O)SC(=S)N1c1cccnc1 (centres undefined),IC50,[1],5590 nM
same,IC50,[2],4060 nM
CC(=O)Oc1ccc(N2C(=O)/C(=C/N3N=C(c4ccc5ccccc5c4)CC3c3ccccc3O)SC2=S)cc1 (centres undefined),IC50,[1],> 10000 nM
same,IC50,[2],500 nM
O=C1NC(=S)/C(=C/N2N=C(c3ccc4ccccc4c3)CC2c2ccc(Cl)cc2)S1 (centres undefined),IC50,[1],> 10000 nM
same,IC50,[2],156 nM
